Source: PubChem
CHOP inhibitor – inhibitors of CHOP induction in ER stress response; CHO-K1 CHOP-promoter luciferase, tunicamycin-induced, 15-18 h; inhibition, % at 10 µM; hit rate 3.8% among 220,000; AID 2732;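 active = compounds that reduced the stress-induced luciferase reporter signal by more than about 70% of percent inhibition, limit read from the data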
PvdQ acylase – P. aeruginosa PvdQ acylase inhibition | purified PvdQ acylase, fluorescence plate reader | inhibition, % at 10 µM | hit rate 0.063% among 340,000 | AID 488965; in the data active = inhibition above about 30%, passing the limit was not always enough
UPR CHOP act – apoptotic UPR (CHOP) activation; CHO-CHOP luciferase reporter, luminescence; percent of tunicamycin response over DMSO baseline; activation, % at 10 µM; hit rate 0.34% among 330,000; AID 449763;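 active = at 10 µM dose, activation of 40% or more, normalized to positive control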
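Assay system: CHO cells with stable CHOP pathway luciferase reporter; Buffer or medium: F12 plus 10% serum; Times: 16-18 h cell attachment, then 6 h compound exposure, 37 °C; Signal: luciferase luminescence; Read-out basis: percent activation relative to tunicamycin control; Control set: tunicamycin high control, DMSO low control.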
XBP1 UPR activ – activators of adaptive arm of unfolded protein response (XBP1). CHO-XBP1 luciferase reporter, IRE1-XBP1 UPR activation, luminescence; percent of tunicamycin response, DMSO as zero. activation, % at 20 µM. hit rate 0.33% among 330,000. AID 463104;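 active = versus positive control, 20 µM dose yields 30% or more activation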
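Material – CHO cell line with stable XBP1 luciferase reporter · Buffer or medium – F12 plus 10% FBS · Compound – single point, 20 µM final compound, 1% DMSO · Schedule – 16-18 h cell attachment at 37 °C, then 6 h compound exposure · Signal – Steady-Glo luminescence read · Benchmarks – high control tunicamycin 10 µg/mL final, low control DMSO vehicle only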
UPR CHOP confirm – apoptotic UPR (CHOP) activation, confirmed; shares compounds with UPR CHOP act; CHO-CHOP cells, CHOP-luciferase reporter luminescence; percent of tunicamycin response, DMSO as zero; activation, % at 10 µM; hit rate 64% among 1,000; AID 463112; in the data active = activation above about 33%
UPR XBP1 confirm – confirmation of adaptive unfolded protein response (XBP1) activators; shares compounds with XBP1 UPR activ; CHO-XBP1 IRE1-XBP1 luciferase reporter, luminescence; activation, % at 20 µM; hit rate 63% among 1,000;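 active = reporter signal at least 30% of the positive control's activation in two or more of four replicate wells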
Large screens that a line does not name were inactive (follow-up assays come after a bar, where shown). This excerpt belongs to a sample that is enriched for hits.

CCOc1cc(/C=N/N=C(\N)c2nonc2N)cc(Br)c1OCc1cccc2ccccc12	CHOP inhibitor 95, UPR CHOP act 107, XBP1 UPR activ 268 | UPR CHOP confirm inactive | UPR XBP1 confirm 211
Cc1cc(NC(=O)CSc2nc(C3CCCCC3)nc3ccccc23)no1	none
COc1ccc(/C=C2/C(=O)ON=C2C)cc1Br	none (no result: CHOP inhibitor)
Cc1ccc(NC(=O)COc2ccc(/C=C3/SC(=Nc4ccccc4)N(Cc4cccnc4)C3=O)cc2)cc1	UPR CHOP act 84, XBP1 UPR activ 63 | UPR CHOP confirm 152 | UPR XBP1 confirm 60
Cc1cccc(CN2[C@@H](CC(C)C)COCCS2(=O)=O)c1	none (no result: CHOP inhibitor)
Cc1ccccc1OCC(=O)NCCC1=CCCCC1	none
O=C(/C=C/c1ccco1)NC(=S)Nc1ccc(O)c(-c2nc3ccccc3s2)c1	UPR CHOP act 106, XBP1 UPR activ 153 | UPR CHOP confirm 86 | UPR XBP1 confirm 287
O=C(C[C@@H]1C/C=C/CC[C@H](Cc2ccc(F)cc2)C(=O)OC[C@@H](Cc2ccccc2)NC1=O)N[C@H](CO)Cc1ccccc1	UPR CHOP act 65, XBP1 UPR activ 152 (no result: CHOP inhibitor) | UPR CHOP confirm inactive | UPR XBP1 confirm 47
COc1ccc(N2CCN(Cc3cc(=O)oc4cc(-c5ccccc5)c(O)cc34)CC2)cc1	UPR CHOP act 116, XBP1 UPR activ 107 | UPR CHOP confirm 83 | UPR XBP1 confirm 78
N#Cc1cc(-c2ccccc2)nc(NN)n1	none
CCCc1nc(SCC(=O)N2CCOCC2)c2c(C)c(C)sc2n1	none (no result: CHOP inhibitor)
CC1CCN(Cc2c(C(=O)N/N=C/c3ccc(C(C)(C)C)cc3)nnn2-c2nonc2N)CC1	UPR CHOP act 202, XBP1 UPR activ 178 (no result: CHOP inhibitor) | UPR CHOP confirm 50 | UPR XBP1 confirm 117
Cc1ccc(N2CCN(c3ccc(NCc4nc5ccccc5n4C)cc3)CC2)cc1	UPR CHOP act 45, XBP1 UPR activ 66 | UPR CHOP confirm 37 | UPR XBP1 confirm 89
O=C(/C(=C\c1ccccc1)c1nc2ccccc2[nH]1)c1ccc(Cl)cc1	CHOP inhibitor 87, UPR CHOP act 104, XBP1 UPR activ 53 | UPR CHOP confirm 267 | UPR XBP1 confirm inactive
CCOC(=O)[C@H]1[C@H]2COc3cc(OC)ccc3[C@@H]2N2C(=O)[C@@H](CO)NC(=O)[C@@]12C	none (no result: CHOP inhibitor, PvdQ acylase)
Brc1ccc(-c2nnc3ccc(N4CCN(c5ccccc5)CC4)nn23)cc1	UPR CHOP act 54, XBP1 UPR activ 47 | UPR CHOP confirm inactive | UPR XBP1 confirm inactive
O=C(C[C@H]1C[C@H](C(=O)N2CCCCC2)[C@@]2(CCc3ccccc3)c3[nH]c4ccc(Cl)cc4c3CCN2C1=O)NCCC1=CCCCC1	UPR CHOP act 55, XBP1 UPR activ 144 (no result: CHOP inhibitor) | UPR CHOP confirm 84 | UPR XBP1 confirm 146
CCOc1ccc(NC(=S)N(CCN2CCOCC2)Cc2cc3cc4c(cc3[nH]c2=O)OCCO4)cc1	none
CCOC(=O)CNC(=O)N1CCCC(C(=O)c2ccccc2SC)C1 (centres undefined)	none
COc1ccc(N=Nc2cc(-c3ccccc3)ccc2O)cc1	none (no result: CHOP inhibitor)
CC(C)C(NC(=O)OC(C)(C)C)C(=O)NC(CCC(=O)OCc1ccccc1)C(N)=O (centres undefined)	none
O=C(CSc1nc2ccc(Nc3nc(N4CCOCC4)nc(N4CCOCC4)n3)cc2s1)Nc1ccccc1F	UPR CHOP act 106, XBP1 UPR activ 277 (no result: CHOP inhibitor) | UPR CHOP confirm 111 | UPR XBP1 confirm 302
COc1ccc(-c2[nH]n(-c3ccc([N+](=O)[O-])cc3)c(=O)c2C=NCc2ccc(F)cc2)cc1	UPR CHOP act 42, XBP1 UPR activ 53 | UPR CHOP confirm inactive | UPR XBP1 confirm inactive
CCOC(=O)N1CCC(Nc2c(NCCCN3CCN(C4CCCCC4)CC3)c(=O)c2=O)CC1	none
Cc1cccc(N2C(=O)CN(Cc3ccccc3)C2=S)c1	none (no result: CHOP inhibitor)
CCCNc1nc2c(c(=O)[nH]c(=O)n2C)n1CCOc1ccccc1	none (no result: CHOP inhibitor)
COC(=O)/C(=C\c1ccc(O)cc1)c1nc2ccccc2[nH]1	none
Cc1nc2ccccc2n1-c1nc(-c2ccco2)cc(C(F)(F)F)n1	UPR CHOP act 174, XBP1 UPR activ 57 (no result: CHOP inhibitor) | UPR CHOP confirm 133 | UPR XBP1 confirm 43
Nc1nn2cc(-c3ccccc3)nc2c2ccccc12	none
O=c1oc(CCCO)cc2ccc(/C=C/c3cccc([N+](=O)[O-])c3)cc12	UPR CHOP act 76, XBP1 UPR activ 78 (no result: CHOP inhibitor) | UPR CHOP confirm inactive | UPR XBP1 confirm 33
COc1cc(/C=C2\CC(C(C)(C)C)C/C(=C\c3cc(OC)c(OC)c(OC)c3)C2=O)cc(OC)c1OC (centres undefined)	UPR CHOP act 126, XBP1 UPR activ 43 (no result: CHOP inhibitor) | UPR CHOP confirm 112 | UPR XBP1 confirm 41
Cc1cc(NC(=O)CSc2nc(C3CC3)nc3sc4c(c23)CCC(C)C4)no1 (centres undefined)	UPR CHOP act 51, XBP1 UPR activ 65 (no result: CHOP inhibitor, PvdQ acylase) | UPR CHOP confirm inactive | UPR XBP1 confirm inactive
C/C(CC(C)(C)C1CCCCC1)=N\NC(N)=S	UPR CHOP act 72, XBP1 UPR activ 69 | UPR CHOP confirm 43 | UPR XBP1 confirm 31
O=C(Nc1ccc(-c2nc3cc(NC(=O)c4cccs4)ccc3o2)cc1)c1cccs1	UPR CHOP act 195, XBP1 UPR activ 148 | UPR CHOP confirm 202 | UPR XBP1 confirm 324
COc1ccc(NC(=O)c2sc3nc(N4CCOCC4)c4c(c3c2N)CC(C)(C)OC4)c(OC)c1	UPR CHOP act 40, XBP1 UPR activ 163 (no result: CHOP inhibitor) | UPR CHOP confirm 39 | UPR XBP1 confirm 172
CCn1c(C)nc2cc(C(=O)N/N=C/c3ccc(OC)c(O)c3)ccc21	none
CCOc1cc(/C=N/NC(N)=S)cc(Br)c1OCc1ccccc1C	CHOP inhibitor 86, UPR CHOP act 69, XBP1 UPR activ 61 | UPR CHOP confirm 41 | UPR XBP1 confirm 60
CCc1cc2c(=O)c(-c3cnn(-c4ccccc4)c3)c(C)oc2cc1OCC(=O)Nc1cccc(C)c1	CHOP inhibitor 94, UPR CHOP act 148, XBP1 UPR activ 75 | UPR CHOP confirm 78 | UPR XBP1 confirm 121
C/C(CCC12CC3CC(CC(C3)C1)C2)=N\NC(N)=S	UPR CHOP act 220, XBP1 UPR activ 83 | UPR CHOP confirm 96 | UPR XBP1 confirm 63
CC(C)COc1cccc(-c2cc(C(=O)N/N=C/c3ccncc3)c3ccccc3n2)c1	none (no result: CHOP inhibitor)
COc1ccc2cc(CN(CC3CCCO3)C(=S)Nc3ccccc3)c(=O)[nH]c2c1 (centres undefined)	none
O=C(Nc1nc(-c2ccc3ccccc3c2)cs1)c1ccc(N2C(=O)CCC2=O)cc1	UPR CHOP act 76, XBP1 UPR activ 45 | UPR CHOP confirm 56 | UPR XBP1 confirm 47
O=C(Cc1cccc(NC(=O)C2CCN(C(=O)c3ccccc3)CC2)c1)Nc1cccc(C(=O)N2CCCC2)c1	none (no result: CHOP inhibitor)
